Measured values: ChEMBL document CHEMBL1151692, “Substituted hippurates and hippurate analogs as substrates and inhibitors of peptidylglycine alpha-hydroxylating monooxygenase (PHM)” (Bioorg Med Chem, 2008)
Calls of active or inactive are those of the source. No cut-off for these calls is given here. Where a SMILES comes first, the peptide text is derived from it. The star is where a group is joined. Dansyl = CN(C)c1cccc2c(S(=O)(=O)*)cccc12; NHOH = ON*

Experiments:
[1] = molecular target: peptidylglycine alpha-amidating monooxygenase (Rattus norvegicus) (UniProt P14925); assay: Inhibition of rat peptidylamidoglycolate lyase assessed as ascorbate-independent dealkylation of alpha-hydroxy-hipurate; set-up: concentration or dose not given beside the values; conditions: for inhibition: concentration not given here
DU-145 [2] = assay: Antiproliferative activity against human DU145 cells at 10 uM after 48 hrs by trypan blue assay; assay type: functional, cell-based
Summary of the method: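 DU 145 cells plated at 50,000 per well, allowed 24 h to adhere, then given medium containing 10 μM 4-HPR as positive control. Viable cells counted by trypan blue exclusion on a hemacytometer, with growth read at 48 h.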

DU-145 [3] = assay: Antiproliferative activity against human DU145 cells at greater than 500 uM by trypan blue assay; assay type: functional, cell-based
[4] = molecular target: T1, Peptidylglycine alpha-amidating monooxygenase (Rattus norvegicus) (UniProt P14925); assay: Inhibition of rat recombinant peptidylglycine alpha-amidating monooxygenase in presence of DMSO
T1 sequence (whole entry): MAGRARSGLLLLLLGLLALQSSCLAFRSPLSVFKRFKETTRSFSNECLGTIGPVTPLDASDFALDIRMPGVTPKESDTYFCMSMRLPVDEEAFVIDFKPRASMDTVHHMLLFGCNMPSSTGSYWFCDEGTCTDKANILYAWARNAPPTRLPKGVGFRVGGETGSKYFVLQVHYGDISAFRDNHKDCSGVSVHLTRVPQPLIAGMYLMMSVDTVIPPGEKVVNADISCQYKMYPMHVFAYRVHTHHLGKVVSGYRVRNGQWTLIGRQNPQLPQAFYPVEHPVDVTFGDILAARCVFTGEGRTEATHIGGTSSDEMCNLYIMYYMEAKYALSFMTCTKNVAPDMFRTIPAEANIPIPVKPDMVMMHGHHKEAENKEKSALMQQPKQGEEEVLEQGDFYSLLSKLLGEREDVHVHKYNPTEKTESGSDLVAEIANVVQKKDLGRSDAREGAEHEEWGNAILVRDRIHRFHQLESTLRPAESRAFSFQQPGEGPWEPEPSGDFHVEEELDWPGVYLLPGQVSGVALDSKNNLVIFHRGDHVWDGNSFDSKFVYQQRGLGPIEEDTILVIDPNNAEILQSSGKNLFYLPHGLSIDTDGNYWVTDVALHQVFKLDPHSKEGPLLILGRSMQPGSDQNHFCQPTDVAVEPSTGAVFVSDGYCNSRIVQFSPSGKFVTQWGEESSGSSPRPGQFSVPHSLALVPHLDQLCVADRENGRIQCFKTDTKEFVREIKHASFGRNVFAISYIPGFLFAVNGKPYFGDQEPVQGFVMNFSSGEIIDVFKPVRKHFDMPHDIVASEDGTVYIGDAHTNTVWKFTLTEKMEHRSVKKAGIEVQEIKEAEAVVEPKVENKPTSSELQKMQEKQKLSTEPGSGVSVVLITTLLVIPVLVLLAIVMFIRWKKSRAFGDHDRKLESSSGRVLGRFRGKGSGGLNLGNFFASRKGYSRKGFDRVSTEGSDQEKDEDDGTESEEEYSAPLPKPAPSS

[5] = molecular target: T1, Peptidylglycine alpha-amidating monooxygenase (Rattus norvegicus); assay: Inhibition of rat recombinant peptidylglycine alpha-amidating monooxygenase assessed as inhibition of N-dansyl-Tyr-Val-Gly amidation
[6] = molecular target: T1, Peptidylglycine alpha-amidating monooxygenase (Rattus norvegicus); assay: Inhibition of recombinant rat peptidylglycine alpha-amidating monooxygenase assessed as inhibition of oxygen consumption of N-octanoylglycine at 28 mM
Summary of the method: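 Recombinant type A rat medullary thyroid carcinoma bifunctional PAM (15–50 μg) added to 100 mM MES/NaOH pH 6.0, 30 mM NaCl, 1% ethanol, 0.001% Triton X-100, 10 μg/mL catalase, 1.0 μM Cu(NO3)2, ascorbate, 200 μM N-octanoylglycine as substrate, and 28 mM test compound. The read-out is the initial rate of O2 consumption on an oxygen monitor at 37 °C.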

[7] = molecular target: T1, Peptidylglycine alpha-amidating monooxygenase (Rattus norvegicus); assay: Inhibition of rat recombinant peptidylglycine alpha-amidating monooxygenase assessed as inhibition of oxygen consumption at 0.9 mM
[8] = molecular target: T1, Peptidylglycine alpha-amidating monooxygenase (Rattus norvegicus); assay: Inhibition of recombinant rat peptidylglycine alpha-amidating monooxygenase assessed as inhibition of oxygen consumption at 28 mM
DU-145 [9] = assay: Antiproliferative activity against human DU145 cells at 100 uM by trypan blue assay; assay type: functional
[10] = molecular target: T1, Peptidylglycine alpha-amidating monooxygenase (Rattus norvegicus); assay: (§1) Activity of rat recombinant peptidylglycine alpha-amidating monooxygenase assessed as stimulation of oxygen consumption
[11] = molecular target: T1, Peptidylglycine alpha-amidating monooxygenase (Rattus norvegicus); assay: Ratio of Vm(app) to Km(app) for rat recombinant peptidylglycine alpha-amidating monooxygenase
Summary of the method: (§2)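 Recombinant rat type A medullary thyroid carcinoma PAM (bifunctional), 15–50 μg, in 100 mM MES/NaOH pH 6.0, 30 mM NaCl, 1% ethanol, 0.001% Triton X-100, 10 μg/mL catalase, 1.0 μM Cu(NO3)2, 5.0 mM ascorbate, ~200 μM O2, 37 °C. Substrate generally 0.3–5.0 KM,app. Initial O2 consumption rates read by oxygen monitor and fit to Michaelis–Menten.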

[12] = molecular target: T1, Peptidylglycine alpha-amidating monooxygenase (Rattus norvegicus); assay: Ratio of Vm(app) to Km(app) for rat recombinant peptidylglycine alpha-amidating monooxygenase relative to hippuric acid
Summary of the method: as §2

[13] = substrate: Cc1ccc(C(=O)NCC(=O)O)cc1; assay: as §1
[14] = substrate: O=C(O)CNC(=O)CCCCCCCc1ccccc1; assay: as §1
[15] = substrate: Nc1ccccc1C(=O)NCC(=O)O; assay: as §1
[16] = substrate: O=C(O)CNC(=S)Cc1ccccc1; assay: as §1
[17] = substrate: CCCc1ccc(C(=O)NCC(=O)O)cc1; assay: as §1
[18] = substrate: O=C(O)CNC(=O)c1cccc(Cl)c1; assay: as §1
[19] = substrate: O=C(O)CNC(=O)c1ccc(O)cc1; assay: as §1
[20] = substrate: O=C(O)CNC(=O)CNC(=O)CNC(=O)c1ccccc1; assay: as §1
[21] = substrate: O=C(O)CNC(=O)[C@@H]1CCC(=O)N1; assay: as §1
[22] = substrate: O=C(O)CNC(=O)OCc1ccccc1; assay: as §1
[23] = substrate: O=C(O)CNC(=O)CNC(=O)c1ccc([N+](=O)[O-])cc1; assay: as §1
[24] = substrate: O=C(O)CNC(=O)c1ccccc1O; assay: as §1
[25] = substrate: CCc1ccc(C(=O)NCC(=O)O)cc1; assay: as §1
[26] = substrate: COc1ccc(C(=O)NCC(=O)O)cc1; assay: as §1
[27] = substrate: O=C(O)CNC(=O)c1ccc([N+](=O)[O-])cc1; assay: as §1
[28] = substrate: O=C(O)CNC(=O)CCc1ccccc1; assay: as §1
[29] = substrate: C[C@@H](NC(=O)c1ccccc1)C(=O)O; assay: as §1
[30] = substrate: O=C(O)CNC(=O)Nc1ccccc1; assay: as §1
[31] = substrate: O=C(O)CNC(=O)CNC(=O)c1ccccc1; assay: as §1
[32] = substrate: O=C(O)CNC(=O)c1ccc(Br)cc1; assay: as §1
[33] = substrate: O=C(O)CNC(=O)SCc1ccccc1; assay: as §1
[34] = substrate: O=C(O)CNC(=O)c1ccc(Cl)cc1; assay: as §1
[35] = substrate: O=C(O)CNC(=O)CNC(=O)CCl; assay: as §1
[36] = substrate: Nc1ccc(C(=O)NCC(=O)O)cc1; assay: as §1
[37] = substrate: O=C(O)CNC(=O)CCCCCc1ccccc1; assay: as §1
[38] = substrate: O=C(O)CNC(=O)C1CC1c1ccccc1; assay: as §1
[39] = substrate: O=C(O)CNC(=O)c1ccc(C(F)(F)F)cc1; assay: as §1
[40] = substrate: O=C(O)CNC(=O)c1ccccc1I; assay: as §1
[41] = substrate: O=C(O)CNC(=O)c1ccco1; assay: as §1
[42] = substrate: Cc1cccc(C(=O)NCC(=O)O)c1; assay: as §1
[43] = substrate: O=C(O)CNC(=O)/C=C/c1ccccc1; assay: as §1
[44] = substrate: Cc1ccccc1C(=O)NCC(=O)O; assay: as §1
[45] = substrate: O=C(O)CNC(=O)CCCCc1ccccc1; assay: as §1
[46] = substrate: O=C(O)CNC(=O)/C=C/c1ccco1; assay: as §1
[47] = substrate: O=C(O)CNC(=S)CCc1ccccc1; assay: as §1

CC(C)C[C@H](NC(=O)[C@@H]1CCCN1)C(=O)NCC(=O)NO (H-Pro-Leu-Gly-{NHOH})
inhibition [1]: < 5%

O=C(NO)c1ccccc1O
inhibition [1]: < 5%

O=C(O)CSC(=S)Nc1ccccc1
IC50 [1]: 3.5 mM

CCCCCCCCCCCC(=S)SCC(=O)O
inhibition [1]: < 5%

CC1=C(/C=C/C(C)=C/C=C/C(C)=C/C(=O)Nc2ccc(O)cc2)C(C)(C)CCC1
Activity (DU-145 [2]): Active

O=C(O)CNCc1ccccc1
inhibition [1]: < 5%

CC(NC(=S)c1ccccc1)C(=O)O (centres undefined)
inhibition [1]: < 5%

NCC(=O)NNC(=O)OCc1ccccc1
inhibition [1]: < 5%

O=C(O)CSC(=S)Cc1ccccc1
Activity (DU-145 [3]): Active
Kis [4]: 13 µM
inhibition [1]: < 5%
Kis [5]: 7.9 µM

COC(=O)CNC(=O)[C@@H](NC(=O)[C@H](Cc1ccc(O)cc1)NS(=O)(=O)c1cccc2c(N(C)C)cccc12)C(C)C (Dansyl-Tyr-Val-Gly-OMe)
Kis [5]: 54 µM

O=C(O)CONC(=O)c1ccccc1
inhibition [1]: < 5%

O=C(O)CSC(=S)c1ccccc1
Kis [4]: 49 µM
inhibition [1]: < 5%
Kis [5]: 39 µM

O=C(O)CSc1ccccc1
inhibition [1]: < 5%

O=C(O)COC(=O)Nc1ccccc1
inhibition [1]: < 5%

O=C(O)CCSC(=S)Nc1ccccc1
inhibition [1]: < 5%

O=C(O)CNC(=S)Nc1ccccc1
inhibition [1]: < 5%

CC(SC(=S)c1ccccc1)C(=O)O (racemic)
inhibition [1]: < 5%

CC(C#N)(CCC(=O)O)SC(=S)c1ccccc1 (centres undefined)
inhibition [1]: < 5%

O=C(NCC[C@H](O)C(=O)O)OCc1ccccc1
inhibition [1]: < 5%

O=C(N[C@H](CO)C(=O)O)c1ccccc1
inhibition [1]: < 5%

O=C(NCP(=O)(O)O)c1cccnc1
Activity [6]: inactive
inhibition [1]: < 5%
Activity [7]: Active
Activity [8]: Active

Cc1ccc(C(=S)SCC(=O)O)cc1
inhibition [1]: < 5%

O=C(NC(CSC(=O)c1ccccc1)C(=O)O)c1ccccc1 (single isomer, unassigned)
inhibition [1]: < 5%

O=C(O)CSC(=S)CCc1ccccc1
Kis [4]: 30 µM
inhibition [1]: < 5%
Kis [5]: 9.4 µM

CCOC(=O)CSC(=S)c1ccc(C)cc1
inhibition at 100 µM (DU-145 [9]): ≤ 10%
inhibition [1]: < 5%

O=C(O)CNC(=O)c1ccc([N+](=O)[O-])cc1
Vmax(app) [10]: 4.2 s⁻¹
Ratio [11]: 8.9 ×10³ /M/s
Activity [12]: 1.4

B1: Peptidylglycine alpha-amidating monooxygenase (Rattus norvegicus), P14925 (protein)
chain: MAGRARSGLLLLLLGLLALQSSCLAFRSPLSVFKRFKETTRSFSNECLGTIGPVTPLDASDFALDIRMPGVTPKESDTYFCMSMRLPVDEEAFVIDFKPRASMDTVHHMLLFGCNMPSSTGSYWFCDEGTCTDKANILYAWARNAPPTRLPKGVGFRVGGETGSKYFVLQVHYGDISAFRDNHKDCSGVSVHLTRVPQPLIAGMYLMMSVDTVIPPGEKVVNADISCQYKMYPMHVFAYRVHTHHLGKVVSGYRVRNGQWTLIGRQNPQLPQAFYPVEHPVDVTFGDILAARCVFTGEGRTEATHIGGTSSDEMCNLYIMYYMEAKYALSFMTCTKNVAPDMFRTIPAEANIPIPVKPDMVMMHGHHKEAENKEKSALMQQPKQGEEEVLEQGDFYSLLSKLLGEREDVHVHKYNPTEKTESGSDLVAEIANVVQKKDLGRSDAREGAEHEEWGNAILVRDRIHRFHQLESTLRPAESRAFSFQQPGEGPWEPEPSGDFHVEEELDWPGVYLLPGQVSGVALDSKNNLVIFHRGDHVWDGNSFDSKFVYQQRGLGPIEEDTILVIDPNNAEILQSSGKNLFYLPHGLSIDTDGNYWVTDVALHQVFKLDPHSKEGPLLILGRSMQPGSDQNHFCQPTDVAVEPSTGAVFVSDGYCNSRIVQFSPSGKFVTQWGEESSGSSPRPGQFSVPHSLALVPHLDQLCVADRENGRIQCFKTDTKEFVREIKHASFGRNVFAISYIPGFLFAVNGKPYFGDQEPVQGFVMNFSSGEIIDVFKPVRKHFDMPHDIVASEDGTVYIGDAHTNTVWKFTLTEKMEHRSVKKAGIEVQEIKEAEAVVEPKVENKPTSSELQKMQEKQKLSTEPGSGVSVVLITTLLVIPVLVLLAIVMFIRWKKSRAFGDHDRKLESSSGRVLGRFRGKGSGGLNLGNFFASRKGYSRKGFDRVSTEGSDQEKDEDDGTESEEEYSAPLPKPAPSS
Km [13]: 1800 µM
Km [14]: 100 µM
Km [15]: 1400 µM
Km [16]: 24 µM
Km [17]: 1200 µM
Km [18]: 2200 µM
Km [19]: 1700 µM
Km [20]: 310 µM
Km [21]: 310 µM
Km [22]: 590 µM
Km [23]: 110 µM
Km [24]: 860 µM
Km [25]: 1200 µM
Km [26]: 820 µM
Km [27]: 470 µM
Km [28]: 940 µM
Km [29]: 84 mM
Km [30]: 360 µM
Km [31]: 78 µM
Km [32]: 520 µM
Km [33]: 59 µM
Km [34]: 620 µM
Km [35]: 420 µM
Km [36]: 2600 µM
Km [37]: 51 µM
Km [38]: 900 µM
Km [39]: 770 µM
Km [40]: 3.4 mM
Km [41]: 2700 µM
Km [42]: 1400 µM
Km [43]: 230 µM
Km [44]: 4.3 mM
Km [45]: 150 µM
Km [46]: 1200 µM
Km [47]: 38 µM
